In publication PMC12750372 (Acta Pharmaceutica Sinica. B, 2025):

How the values were obtained:
[1] = test system: CREB-mediated gene transcription; assay: CREB Renilla luciferase; type: cell-based; conditions: read-out: CREB inhibition IC50; inhibition of CREB-mediated gene transcription in HEK 293T cells, CRE-RLuc, 30 min peptide then Fsk 10 μmol/L for 5 h
Summary of the method: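 HEK 293T cells were transfected for 3 h with 2 μg pCRE-RLuc (Renilla luciferase driven by three CRE copies) by lipofection, then replated overnight. Peptides at graded concentrations were added for 30 min before forskolin (10 μmol/L), then incubated 5 h at 37 °C. Lysate Renilla luciferase was normalized to well protein (RLU/μg) and expressed as % CREB activity. IC50 came from nonlinear regression.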

HEK 293T cells [2] = assay: Cell uptake by confocal microscopy of FITC-labeled peptides; type: cell-based; conditions: FITC-labeled peptides at 10 μmol/L, 4 h
Summary of the method: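 HEK 293T cells attached overnight, then received FITC-labeled peptides in DMEM (0.1% DMSO) at final 1, 10 and 20 μmol/L for 4 h at 37 °C, 5% CO2. After three PBS washes, cells were DAPI-stained (10 μg/mL, 10 min), washed, methanol-fixed 5 min and imaged by multiphoton laser scanning microscopy. The αB helix of KID served as control peptide.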

HEK 293T cells [3] = assay: Cell uptake by flow cytometry of FITC-labeled peptides; type: cell-based
Summary of the method: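 Suspended HEK 293T cells (3 × 10^5, DMEM with 10% FBS) were mixed with FITC-labeled peptides in DMEM (0.1% DMSO) at final 1, 10 and 20 μmol/L for 30 min at room temperature in the dark. They were spun at 500×g, washed in staining buffer, resuspended and run on a flow cytometer. Mean fluorescence from two independent experiments was normalized to a reference stapled peptide at 20 μmol/L.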

[4] = test system: CREB-mediated transcription; conditions: read-out: IC50 in CREB Renilla luciferase reporter assay; cited from earlier work
KIX/KID interaction = conditions: up to 50 μmol/L; cited from earlier work

Row | SMILES | IC50 [1] [µM] | Cell uptake by confocal imaging (HEK 293T cells [2]) | Fold increase of cell uptake compared to linear L3 and stapled S1 (HEK 293T cells [3]) [fold] | IC50 [4] [µM] | Inhibition of the KIX/KID interaction (in words) (KIX/KID interaction)
1 | CC(=O)N[C@@H](Cc1ccc(O)cc1)CN(CC(=O)N[C@@H](CCCCN)CN(CC(=O)N[C@@H](Cc1ccccc1)CN(CC(=O)N[C@H]1CCCCNc2c(F)c(F)c(c(F)c2F)Sc2c(F)c(F)c(c(F)c2F)Sc2c(F)c(F)c(c(F)c2F)NCCCC[C@@H](CN(CC(=O)N[C@@H](C)CN(CC(N)=O)S(C)(=O)=O)S(C)(=O)=O)NC(=O)CN(S(=O)(=O)CC(C)C)C[C@H](CC(C)C)NC(=O)CN(S(=O)(=O)CCN)C1)S(=O)(=O)CC(C)C)S(=O)(=O)CCN)S(C)(=O)=O [Compound S3] | 66 | significant cell uptake | ~4 | – | –
2 | O=C(Nc1ccc(Cl)cc1)c1cc2ccccc2cc1OP(=O)(O)O [KG-501] | – | – | – | 5.4 | no significant inhibition
